{"source": "ChEMBL document CHEMBL1127319", "about": "“CNAD: a potent and specific inhibitor of alcohol dehydrogenase” (J Med Chem, 1994)", "key": {"[1]": {"assay": "Michaelis-Menten constant against mammalian malate dehydrogenase (MDH)", "how_it_was_run": "(§1)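 NAD is varied and the A340 increase from NADH formation is monitored (ε 6.22 mM-1 cm-1). Buffers differ by enzyme: ADH in 0.1 M phosphate, pH 8.0, with ethanol 1.2 mM; GDH in 0.1 M phosphate, pH 7.0, with 10 μM EDTA; LDH and MDH in 0.05 M Tris-HCl, pH 9.0. At least duplicate.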"}, "[2]": {"test_system": "NC(=O)c1ccc[n+]([C@@H]2O[C@H](COP(=O)([O-])OP(=O)(O)OC[C@H]3O[C@@H](n4cnc5c(N)ncnc54)[C@H](O)[C@@H]3O)[C@@H](O)[C@H]2O)c1", "assay": "Michaelis-Menten constant against mammalian glutamate dehydrogenase (GDH)", "how_it_was_run": "as §1"}, "[3]": {"test_system": "NC(=O)c1ccc[n+]([C@@H]2O[C@H](COP(=O)([O-])OP(=O)(O)OC[C@H]3O[C@@H](n4cnc5c(N)ncnc54)[C@H](O)[C@@H]3O)[C@@H](O)[C@H]2O)c1", "assay": "Michaelis-Menten constant against mammalian lactate dehydrogenase (LDH)", "conditions": "Sus scrofa", "how_it_was_run": "as §1"}}, "data": [{"compound": "NC(=O)c1ccc[n+]([C@@H]2O[C@H](COP(=O)([O-])OP(=O)(O)OC[C@H]3O[C@@H](n4cnc5c(N)ncnc54)[C@H](O)[C@@H]3O)[C@@H](O)[C@H]2O)c1", "values": [{"measurement": "Km", "setting": "[1]", "value": 32, "unit": "µM"}]}, {"compound": "Glutamate dehydrogenase 1, mitochondrial (Bos taurus), P00366", "values": [{"measurement": "Km", "setting": "[2]", "value": 30, "unit": "µM"}]}, {"compound": "L-lactate dehydrogenase A chain (Homo sapiens) (from UniProt P00338)", "values": [{"measurement": "Km", "setting": "[3]", "value": 141, "unit": "µM"}]}]}
